Tests used:
[1] = molecular target: Cannabinoid receptor 1 (Homo sapiens, UniProt P21554); experiment: Displacement of [3H]CP-55940 from human CB1 receptor expressed in HEK293 cells; assay type: cell-based
[2] = molecular target: T1, Cannabinoid receptor 2 (Homo sapiens, UniProt P34972); experiment: Displacement of [3H]CP-55940 human CB2 receptor expressed in CHOK1 cells; assay type: cell-based, CHO-K1
Summary of the method: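 Human CB2 expressed in CHO cells. Values are the mean ± SEM of at least three determinations, derived by logistic curve fitting.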

[3] = molecular target: Cytochrome P450 2C19 (Homo sapiens, UniProt P33261); experiment: Inhibition of CYP2C19 in human liver microsomes; assay type: ADME, Microsome
Chain of Cytochrome P450 2C19 (P33261 whole entry): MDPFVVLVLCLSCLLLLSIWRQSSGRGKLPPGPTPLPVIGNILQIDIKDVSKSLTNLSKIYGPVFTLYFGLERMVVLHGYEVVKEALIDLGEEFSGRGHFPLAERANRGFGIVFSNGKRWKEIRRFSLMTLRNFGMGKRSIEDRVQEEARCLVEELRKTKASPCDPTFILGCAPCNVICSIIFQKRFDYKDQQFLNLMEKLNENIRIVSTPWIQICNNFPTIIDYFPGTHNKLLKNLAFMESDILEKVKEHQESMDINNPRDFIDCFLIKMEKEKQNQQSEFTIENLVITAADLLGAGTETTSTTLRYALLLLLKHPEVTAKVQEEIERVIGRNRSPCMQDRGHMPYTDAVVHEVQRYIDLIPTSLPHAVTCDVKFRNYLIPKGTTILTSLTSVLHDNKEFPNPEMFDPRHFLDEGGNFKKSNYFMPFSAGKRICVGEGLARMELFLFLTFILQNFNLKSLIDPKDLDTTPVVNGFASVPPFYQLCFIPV

[4] = molecular target: Cytochrome P450 2D6 (Homo sapiens, UniProt P10635); experiment: Inhibition of CYP2D6 in human liver microsomes; assay type: ADME, Microsome
Chain of Cytochrome P450 2D6 (P10635 whole entry): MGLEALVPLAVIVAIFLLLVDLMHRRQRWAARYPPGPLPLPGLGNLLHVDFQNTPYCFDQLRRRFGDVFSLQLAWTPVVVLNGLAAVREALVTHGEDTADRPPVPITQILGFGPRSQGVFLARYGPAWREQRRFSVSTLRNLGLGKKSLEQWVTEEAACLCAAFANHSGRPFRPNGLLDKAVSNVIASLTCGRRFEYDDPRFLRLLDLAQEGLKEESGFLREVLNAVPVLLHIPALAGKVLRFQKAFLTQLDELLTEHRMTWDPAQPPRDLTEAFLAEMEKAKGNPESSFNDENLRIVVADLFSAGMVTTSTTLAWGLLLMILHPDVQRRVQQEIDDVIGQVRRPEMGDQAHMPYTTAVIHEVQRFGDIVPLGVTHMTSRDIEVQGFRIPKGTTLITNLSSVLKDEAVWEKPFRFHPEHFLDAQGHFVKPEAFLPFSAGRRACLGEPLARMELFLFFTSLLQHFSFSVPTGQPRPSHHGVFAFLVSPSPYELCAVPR

[5] = Volume of distribution at steady state in Wistar rat at 1 mg/kg, iv; assay type: ADME, organism-based; design: dose 1 mg/kg, route intravenous; details: in vivo, read-out: Vdss
Summary of the method: (§1)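 Wistar rats dosed once iv at 1 mg/kg or orally at 3.4 mg/kg. Plasma parameters (half-life, steady-state volume of distribution, total clearance, AUC0-∞, Tmax, Cmax) were derived from the concentration–time profiles. Absolute oral bioavailability was calculated from the po and iv AUC0-∞.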

[6] = Cmax in Wistar rat at 3 mg/kg, po after 1 hr; assay type: ADME, organism-based; design: dose 3 mg/kg, route oral; details: in vivo
Summary of the method: (§2)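 Single oral dose of 3 mg/kg in Wistar rats. Plasma and brain concentrations were followed over time after dosing.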

[7] = Half life in Wistar rat at 1 mg/kg, iv; assay type: ADME, organism-based; design: dose 1 mg/kg, route intravenous; details: in vivo, read-out: beta t1/2 (converted); summary of the method: as §1
[8] = Total clearance in Wistar rat at 1 mg/kg, iv; assay type: ADME, organism-based; design: dose 1 mg/kg, route intravenous; details: in vivo; summary of the method: as §1
[9] = molecular target: T1, Cannabinoid receptor 2; experiment: Agonist activity at human CB2 receptor expressed in CHOK1 cells assessed as reversal of forskolin-evoked cAMP accumulation relative to CP-55940; assay type: functional, cell-based; details: CHO-K1
Summary of the method: (§3)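 CHO cells expressing human CB2 were stimulated with forskolin, and agonist reversal of cyclic AMP accumulation was measured. Potency is given as mean ± SEM of 3–13 independent measurements. Emax is the maximal reversal, expressed as a percentage of the value obtained with a reference agonist.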

[10] = system: Rattus norvegicus; experiment: Antihyperalgesic activity in rat assessed as reversal of hyperalgesia at 3 mg/kg, po after 1 hr; assay type: functional
Summary of the method: (§4)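 Rat model of neuropathic mechanical hyperalgesia with oral dosing. Read-out was paw withdrawal threshold of the ipsilateral paw, followed from 1 h after dosing, with 12 animals per group, as mean ± SEM. Groups were compared with vehicle by ANOVA and Tukey's HSD.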

[11] = molecular target: T1, Cannabinoid receptor 2; experiment: Agonist activity at human CB2 receptor expressed in CHOK1 cells assessed as reversal of forskolin-evoked cAMP accumulation; assay type: functional, cell-based, CHO-K1; summary of the method: as §3
[12] = molecular target: Cytochrome P450 2E1 (Homo sapiens, UniProt P05181); experiment: Inhibition of CYP2E1 in human liver microsomes; assay type: ADME, Microsome
Chain of Cytochrome P450 2E1 (P05181 whole entry): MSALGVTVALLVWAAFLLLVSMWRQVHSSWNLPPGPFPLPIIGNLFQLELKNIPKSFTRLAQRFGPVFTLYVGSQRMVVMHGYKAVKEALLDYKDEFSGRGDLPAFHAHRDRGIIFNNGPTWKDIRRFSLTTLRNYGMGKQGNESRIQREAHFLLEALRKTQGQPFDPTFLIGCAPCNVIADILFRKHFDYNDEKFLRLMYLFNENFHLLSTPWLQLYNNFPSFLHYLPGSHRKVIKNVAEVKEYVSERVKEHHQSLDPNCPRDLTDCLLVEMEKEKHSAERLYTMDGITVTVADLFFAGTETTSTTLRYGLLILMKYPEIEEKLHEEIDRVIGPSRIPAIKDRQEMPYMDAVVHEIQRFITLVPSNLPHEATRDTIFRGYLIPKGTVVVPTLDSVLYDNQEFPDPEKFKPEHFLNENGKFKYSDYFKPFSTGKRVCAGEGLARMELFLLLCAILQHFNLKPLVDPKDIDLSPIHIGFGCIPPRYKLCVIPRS

[13] = Partition coefficient, log P of the compound; assay type: physicochemical; details: octanol/water
[14] = Tmax in Wistar rat at 3.4 mg/kg, po; assay type: ADME, organism-based; design: dose 3.4 mg/kg, route oral; details: in vivo; summary of the method: as §1
[15] = Plasma protein binding; assay type: ADME, cell-free; details: human, read-out: PPB
[16] = molecular target: Cytochrome P450 2C9 (Homo sapiens, UniProt P11712); experiment: Inhibition of CYP2C9 in human liver microsomes; assay type: ADME, Microsome
Chain of Cytochrome P450 2C9 (P11712 whole entry): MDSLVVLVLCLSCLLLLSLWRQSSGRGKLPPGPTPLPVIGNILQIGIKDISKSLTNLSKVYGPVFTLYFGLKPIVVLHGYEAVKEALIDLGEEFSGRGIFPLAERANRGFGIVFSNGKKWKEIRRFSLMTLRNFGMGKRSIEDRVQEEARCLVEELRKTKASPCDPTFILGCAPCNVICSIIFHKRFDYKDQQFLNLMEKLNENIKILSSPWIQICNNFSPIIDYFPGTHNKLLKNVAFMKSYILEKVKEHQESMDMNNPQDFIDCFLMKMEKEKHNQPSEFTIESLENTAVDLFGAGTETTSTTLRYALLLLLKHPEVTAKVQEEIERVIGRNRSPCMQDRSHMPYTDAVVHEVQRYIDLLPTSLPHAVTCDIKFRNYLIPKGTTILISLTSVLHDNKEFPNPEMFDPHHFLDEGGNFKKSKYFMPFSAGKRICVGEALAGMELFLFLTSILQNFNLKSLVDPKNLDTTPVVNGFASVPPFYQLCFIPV

[17] = AUC (0 to infinity) in Wistar rat at 3.4 mg/kg, po; assay type: ADME, organism-based; design: time infinity, dose 3.4 mg/kg, route oral; details: plasma; summary of the method: as §1
[18] = molecular target: Cytochrome P450 3A4 (Homo sapiens, UniProt P08684); experiment: Inhibition of CYP3A4 in human liver microsomes; assay type: ADME, Microsome
Chain of Cytochrome P450 3A4 (P08684 whole entry): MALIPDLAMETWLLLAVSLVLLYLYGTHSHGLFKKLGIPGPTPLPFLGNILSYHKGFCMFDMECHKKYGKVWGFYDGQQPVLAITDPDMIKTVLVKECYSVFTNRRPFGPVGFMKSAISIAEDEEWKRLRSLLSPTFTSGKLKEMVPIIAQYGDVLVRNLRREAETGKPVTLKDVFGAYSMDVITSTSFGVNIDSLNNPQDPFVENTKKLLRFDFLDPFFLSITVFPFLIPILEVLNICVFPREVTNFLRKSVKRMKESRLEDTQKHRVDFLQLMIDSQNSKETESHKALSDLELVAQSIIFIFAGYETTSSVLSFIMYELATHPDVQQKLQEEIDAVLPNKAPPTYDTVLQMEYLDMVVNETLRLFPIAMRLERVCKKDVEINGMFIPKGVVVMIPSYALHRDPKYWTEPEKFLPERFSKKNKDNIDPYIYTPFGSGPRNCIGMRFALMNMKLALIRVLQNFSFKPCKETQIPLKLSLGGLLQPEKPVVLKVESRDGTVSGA

[19] = Bioavailability in Wistar rat at 3.4 mg/kg, po; assay type: ADME, organism-based; details: in vivo; summary of the method: as §1
[20] = molecular target: Cannabinoid receptor 1 (Rattus norvegicus, UniProt P20272); experiment: Inhibition of rat CB1 receptor
Chain of Cannabinoid receptor 1 (Rattus norvegicus, UniProt P20272) (P20272 whole entry): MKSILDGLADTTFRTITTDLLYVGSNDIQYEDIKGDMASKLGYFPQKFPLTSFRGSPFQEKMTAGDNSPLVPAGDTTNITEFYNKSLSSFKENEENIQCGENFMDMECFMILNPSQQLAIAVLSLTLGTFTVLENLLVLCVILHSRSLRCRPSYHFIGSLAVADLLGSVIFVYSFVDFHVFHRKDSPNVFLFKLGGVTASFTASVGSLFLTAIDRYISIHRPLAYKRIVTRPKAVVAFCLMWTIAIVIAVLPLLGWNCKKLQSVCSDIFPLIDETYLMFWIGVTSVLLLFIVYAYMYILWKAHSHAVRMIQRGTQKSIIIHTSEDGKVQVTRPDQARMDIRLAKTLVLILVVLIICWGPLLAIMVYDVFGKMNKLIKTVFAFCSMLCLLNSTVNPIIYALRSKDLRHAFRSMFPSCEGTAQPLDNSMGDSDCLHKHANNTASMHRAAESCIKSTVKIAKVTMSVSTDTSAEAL

[21] = molecular target: T2, Cytochrome P450 2C8 (Homo sapiens, UniProt P10632); experiment: Inhibition of CYP2C8 in human liver microsomes; assay type: ADME, Microsome
T2 sequence (P10632 whole entry): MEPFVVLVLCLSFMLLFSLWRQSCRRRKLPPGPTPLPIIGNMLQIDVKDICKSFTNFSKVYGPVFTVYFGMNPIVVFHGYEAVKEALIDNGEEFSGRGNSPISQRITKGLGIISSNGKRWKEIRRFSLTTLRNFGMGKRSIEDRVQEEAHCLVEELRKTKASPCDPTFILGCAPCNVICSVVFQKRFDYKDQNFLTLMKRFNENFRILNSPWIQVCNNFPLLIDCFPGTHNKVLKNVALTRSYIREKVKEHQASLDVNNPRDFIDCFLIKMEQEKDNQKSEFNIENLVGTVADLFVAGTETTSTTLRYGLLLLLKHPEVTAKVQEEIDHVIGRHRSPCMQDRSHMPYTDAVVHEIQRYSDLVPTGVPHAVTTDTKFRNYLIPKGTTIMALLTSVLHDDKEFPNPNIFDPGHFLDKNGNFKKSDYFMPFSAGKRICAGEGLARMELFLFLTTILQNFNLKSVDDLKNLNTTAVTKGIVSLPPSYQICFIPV

[22] = Cmax in Wistar rat at 3.4 mg/kg, po; assay type: ADME, organism-based; design: dose 3.4 mg/kg, route oral; details: in vivo; summary of the method: as §1
[23] = system: Liver microsomes; experiment: Intrinsic clearance in rat liver microsomes; assay type: ADME, Microsome
[24] = system: Liver microsomes; experiment: Intrinsic clearance in human liver microsomes; assay type: ADME, Microsome
[25] = AUC (0 to infinity) in Wistar rat at 1 mg/kg, iv; assay type: ADME, organism-based; design: time infinity, dose 1 mg/kg, route intravenous; details: plasma; summary of the method: as §1
[26] = system: Brain; experiment: Drug level in brain in Wistar rat after 4 hrs; assay type: ADME, tissue-based; details: in vivo; summary of the method: as §2
[27] = species on record: Rattus norvegicus; experiment: Antihyperalgesic activity in rat assessed as reversal of hyperalgesia; assay type: functional; summary of the method: as §4
[28] = molecular target: T3, Cytochrome P450 1A2 (Homo sapiens, UniProt P05177); experiment: Inhibition of CYP1A2 in human liver microsomes; assay type: ADME, Microsome
T3 sequence (P05177 whole entry): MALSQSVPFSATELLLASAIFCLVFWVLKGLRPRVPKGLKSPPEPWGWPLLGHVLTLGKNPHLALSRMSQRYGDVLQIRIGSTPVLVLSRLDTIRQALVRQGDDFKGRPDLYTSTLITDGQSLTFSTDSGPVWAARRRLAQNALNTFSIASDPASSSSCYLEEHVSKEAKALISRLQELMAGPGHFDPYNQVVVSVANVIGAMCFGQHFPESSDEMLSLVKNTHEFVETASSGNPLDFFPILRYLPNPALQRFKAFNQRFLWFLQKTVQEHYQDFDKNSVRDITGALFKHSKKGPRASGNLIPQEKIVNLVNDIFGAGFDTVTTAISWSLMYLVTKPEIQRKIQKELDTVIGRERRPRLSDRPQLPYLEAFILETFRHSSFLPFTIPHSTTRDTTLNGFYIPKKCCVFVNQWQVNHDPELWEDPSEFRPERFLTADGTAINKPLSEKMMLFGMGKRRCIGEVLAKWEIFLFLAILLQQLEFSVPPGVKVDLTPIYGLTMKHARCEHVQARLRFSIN

Chain of Cannabinoid receptor 1 (Homo sapiens, UniProt P21554) (P21554 whole entry): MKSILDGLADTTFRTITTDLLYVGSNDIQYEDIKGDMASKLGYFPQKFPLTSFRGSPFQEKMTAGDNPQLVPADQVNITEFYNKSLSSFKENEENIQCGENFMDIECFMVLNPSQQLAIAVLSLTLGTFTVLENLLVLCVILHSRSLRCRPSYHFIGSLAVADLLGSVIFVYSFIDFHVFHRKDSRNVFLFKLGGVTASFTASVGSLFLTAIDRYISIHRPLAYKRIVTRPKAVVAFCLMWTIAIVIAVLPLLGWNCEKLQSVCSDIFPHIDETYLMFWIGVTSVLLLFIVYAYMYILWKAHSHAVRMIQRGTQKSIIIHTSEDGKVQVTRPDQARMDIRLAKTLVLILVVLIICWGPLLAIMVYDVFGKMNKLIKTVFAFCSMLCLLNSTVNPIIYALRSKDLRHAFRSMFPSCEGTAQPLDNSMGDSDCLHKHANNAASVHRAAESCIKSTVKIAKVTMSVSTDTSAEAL
T1 sequence (P34972 whole entry): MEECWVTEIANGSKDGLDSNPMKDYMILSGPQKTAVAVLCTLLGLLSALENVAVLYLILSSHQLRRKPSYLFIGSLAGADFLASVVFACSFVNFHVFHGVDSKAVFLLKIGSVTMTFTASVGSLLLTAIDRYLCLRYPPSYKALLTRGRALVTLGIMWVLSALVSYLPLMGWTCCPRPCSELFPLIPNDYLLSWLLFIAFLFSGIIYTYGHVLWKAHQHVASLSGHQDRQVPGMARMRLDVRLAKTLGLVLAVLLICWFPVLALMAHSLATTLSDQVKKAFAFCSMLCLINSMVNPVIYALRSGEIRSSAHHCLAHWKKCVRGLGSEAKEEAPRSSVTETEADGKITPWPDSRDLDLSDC

Q: What does the source list for CCCCCCOc1ccc(C(=O)c2cccc3ccccc23)c2ccccc12?
A: IC50 [1]: 160 nM; IC50 [2]: 660 nM

Q: With O=C(c1cccc2ccccc12)c1ccc(OCCc2ccccc2)c2ccccc12 as the compound, how does the IC50 [1] read?
A: Its IC50 is 930 nM.

Q: And the IC50 [2]?
A: Its IC50 is 2000 nM.

Q: For CCCCCNc1ccc(C(=O)c2cccc3ccccc23)c2ccccc12, which IC50 [1] is on record?
A: The IC50 was 25 nM.

Q: And the IC50 [2]?
A: Its IC50 is 120 nM.

Q: For CCCCCOc1ccc(C(=O)c2cccc3ccccc23)c2ccccc12, which IC50 [3] is on record?
A: The IC50 was over 200000 nM.

Q: What about the IC50 [4] of the same compound?
A: The IC50 was over 200000 nM.

Q: And the Vd [5]?
A: Its Vd is 9.6 L/kg.

Q: What about the Cmax [6] of the same compound?
A: The Cmax was 1130 nM.

Q: What about the half-life [7] of the same compound?
A: Its half-life is 64.6 h.

Q: What about the clearance [8] of the same compound?
A: Its clearance is 8 mL/min/kg.

Q: And the Emax [9]?
A: The Emax was 88.4%.

Q: And the Activity [10]?
A: The Activity was 90%.

Q: And the EC50 [11]?
A: Its EC50 is 27.9 nM.

Q: What about the IC50 [12] of the same compound?
A: Its IC50 is over 200000 nM.

Q: And the logP [13]?
A: Its logP is 6.85.

Q: What about the Tmax [14] of the same compound?
A: Its Tmax is 1 h.

Q: What about the fraction unbound [15] of the same compound?
A: The fraction unbound was under 0.01.

Q: What about the IC50 [16] of the same compound?
A: Its IC50 is 80800 nM.

Q: And the AUC(0-inf) [17]?
A: The AUC(0-inf) was 8.39 µM·h.

Q: And the IC50 [18]?
A: Its IC50 is over 200000 nM.

Q: What about the bioavailability [19] of the same compound?
A: The bioavailability was 43%.

Q: And the IC50 [20]?
A: Its IC50 is 22 nM.

Q: And the IC50 [21]?
A: The IC50 was over 200000 nM.

Q: And the Cmax [22]?
A: Its Cmax is 1600 nM.

Q: What about the CL [23] of the same compound?
A: The CL was under 5 µL/min.

Q: What about the CL [24] of the same compound?
A: The CL was under 5 µL/min.

Q: What about the IC50 [2] of the same compound?
A: The IC50 was 98 nM.

Q: What about the AUC(0-inf) [25] of the same compound?
A: Its AUC(0-inf) is 5.72 µM·h.

Q: And the Drug uptake [26]?
A: The Drug uptake was 0.24 µmol/kg.

Q: And the D50 [27]?
A: The D50 was 0.17 mg/kg.

Q: And the IC50 [28]?
A: The IC50 was over 200000 nM.

Q: Which Emax [9] does the source give for Cc1c(C(=O)c2cccc3ccccc23)c2cccc3c2n1[C@H](CN1CCOCC1)CO3 [WIN-552122] here?
A: The Emax was 96.9%.

Q: What about the D50 [27] of the same compound?
A: The D50 was 0.52 mg/kg.

Q: For CCCOc1ccc(C(=O)c2cccc3ccccc23)c2ccccc12, which IC50 [1] is on record?
A: The IC50 was 300 nM.

Q: What about the IC50 [2] of the same compound?
A: The IC50 was 90 nM.

Q: With CCCCOc1ccc(C(=O)c2cccc3ccccc23)c2ccccc12 as the compound, how does the IC50 [1] read?
A: Its IC50 is 48 nM.

Q: What about the IC50 [2] of the same compound?
A: The IC50 was 85 nM.

Q: For CCCCCCC(C)(C)c1ccc([C@@H]2C[C@H](O)CC[C@H]2CCCO)c(O)c1 [CP-55940], which Emax [9] is on record?
A: The Emax was 100%.

Q: What about the D50 [27] of the same compound?
A: Its D50 is 0.08 mg/kg.

From ChEMBL document CHEMBL1148711, “Naphthalen-1-yl-(4-pentyloxynaphthalen-1-yl)methanone: a potent, orally bioavailable human CB1/CB2 dual agonist with antihyperalgesic properties and restricted central nervous system penetration” (J Med Chem, 2007)
